Test results: ChEMBL document CHEMBL4184319, “Fluorescent-Labeled Selective Adenosine A2B Receptor Antagonist Enables Competition Binding Assay by Flow Cytometry” (J Med Chem, 2018)

Experiments:
Adenosine receptor A2b [1] = biological target: T1, Adenosine receptor A2b (Homo sapiens, UniProt P29275); assay: Displacement of PSB-12105 from recombinant human adenosine A2B receptor expressed in CHO cell membranes preincubated for 30 mins followed by PSB-12105 addition measured after 20 mins by flow cytometric method; assay type: cell-based
T1 sequence (P29275 whole entry): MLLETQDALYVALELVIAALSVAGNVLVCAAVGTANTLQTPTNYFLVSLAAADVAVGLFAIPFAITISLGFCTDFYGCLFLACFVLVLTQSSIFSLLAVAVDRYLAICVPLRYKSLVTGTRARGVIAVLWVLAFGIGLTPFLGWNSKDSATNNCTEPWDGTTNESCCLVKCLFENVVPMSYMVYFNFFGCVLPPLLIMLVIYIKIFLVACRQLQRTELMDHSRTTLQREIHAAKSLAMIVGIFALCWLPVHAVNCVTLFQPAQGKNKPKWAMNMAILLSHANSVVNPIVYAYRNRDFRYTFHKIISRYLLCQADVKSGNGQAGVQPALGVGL
Outline: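 Live CHO-hA2B cells were pre-treated with ADA (2 U/mL, 2 h, 37°C), detached with 5 mM EDTA, and resuspended in HBSS with 2 U/mL ADA at 2.5×10^5 cells/well in 96-well format. Antagonists pre-incubated 30 min at 37°C, then fluorescent ligand (100 nM) added for 20 min at 37°C. 3-5 independent experiments in duplicate.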

Adenosine receptor A2b [2] = biological target: T1, Adenosine receptor A2b; assay: Antagonist activity at recombinant human adenosine A2B receptor expressed in CHO cell membranes assessed as inhibition of NECA-induced cAMP accumulation preincubated for 1 hr followed by NECA induction measured after 5 mins in presence of [3H]cAMP and bovine cAMP-binding protein by liquid scintillation counting method; assay type: functional
Outline: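 CHO cells stably expressing human A2BAR, pre-incubated with antagonist dilutions for 1 h at 37°C, then stimulated with NECA (10 µM final) for 5 min at 37°C. Reaction stopped with hot (90 °C) lysis solution (4 mM EDTA, 0.01 % Triton X100). cAMP quantified by radioactive competition with [³H]cAMP and bovine adrenal cAMP-binding protein. Response expressed as % of NECA response without antagonist. Means ± SEM, three independent experiments in duplicate.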

Adenosine receptor A2b [3] = biological target: T1, Adenosine receptor A2b; assay: biochemical
Adenosine receptor A3 = biological target: T2, Adenosine receptor A3 (Homo sapiens, UniProt P0DMS8); assay: Displacement of [3H]PSB-11 from recombinant human adenosine A3 receptor expressed in CHO cell membranes after 180 mins by liquid scintillation counting method
T2 sequence (P0DMS8 whole entry): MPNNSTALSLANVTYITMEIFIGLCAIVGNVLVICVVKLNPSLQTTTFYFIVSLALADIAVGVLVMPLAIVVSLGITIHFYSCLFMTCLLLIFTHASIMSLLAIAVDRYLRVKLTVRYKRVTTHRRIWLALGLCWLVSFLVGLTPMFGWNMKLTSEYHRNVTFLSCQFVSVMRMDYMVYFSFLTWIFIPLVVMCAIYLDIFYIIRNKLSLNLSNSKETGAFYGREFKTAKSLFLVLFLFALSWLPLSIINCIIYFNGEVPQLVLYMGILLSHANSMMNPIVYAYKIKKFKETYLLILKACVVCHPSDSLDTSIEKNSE
Outline: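 Human A3AR CHO cell membranes were pre-incubated 10–15 min with adenosine deaminase (0.12 IU/mL), then incubated with [3H]PSB-11 (1 nM) at rt, with 2.5% DMSO final. Nonspecific binding was defined with 100 µM R-PIA. Incubation ended by GF/B filtration with ice-cold 50 mM Tris-HCl (pH 7.4) rinses. Test compounds were run at 6–7 concentrations over 3 log units, in ≥3 independent experiments in duplicate.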

CCCn1c(=O)[nH]c2nc(-c3ccc(S(=O)(=O)N4CCN(c5ccc(Cl)cc5)CC4)cc3)[nH]c2c1=O
IC50 (Adenosine receptor A2b [1]): 0.739 nM
IC50 (Adenosine receptor A2b [2]): 18.3 nM
IC50 (Adenosine receptor A2b [3]): 0.534 nM
Ki (Adenosine receptor A3): > 10000 nM
